# Measurements of several laboratories.
# Target: Inhibitor of nuclear factor kappa-B kinase subunit epsilon (IKBKE, Homo sapiens, UniProt Q14164)
# Sequence (Q14164 1-716, as in one of the studies): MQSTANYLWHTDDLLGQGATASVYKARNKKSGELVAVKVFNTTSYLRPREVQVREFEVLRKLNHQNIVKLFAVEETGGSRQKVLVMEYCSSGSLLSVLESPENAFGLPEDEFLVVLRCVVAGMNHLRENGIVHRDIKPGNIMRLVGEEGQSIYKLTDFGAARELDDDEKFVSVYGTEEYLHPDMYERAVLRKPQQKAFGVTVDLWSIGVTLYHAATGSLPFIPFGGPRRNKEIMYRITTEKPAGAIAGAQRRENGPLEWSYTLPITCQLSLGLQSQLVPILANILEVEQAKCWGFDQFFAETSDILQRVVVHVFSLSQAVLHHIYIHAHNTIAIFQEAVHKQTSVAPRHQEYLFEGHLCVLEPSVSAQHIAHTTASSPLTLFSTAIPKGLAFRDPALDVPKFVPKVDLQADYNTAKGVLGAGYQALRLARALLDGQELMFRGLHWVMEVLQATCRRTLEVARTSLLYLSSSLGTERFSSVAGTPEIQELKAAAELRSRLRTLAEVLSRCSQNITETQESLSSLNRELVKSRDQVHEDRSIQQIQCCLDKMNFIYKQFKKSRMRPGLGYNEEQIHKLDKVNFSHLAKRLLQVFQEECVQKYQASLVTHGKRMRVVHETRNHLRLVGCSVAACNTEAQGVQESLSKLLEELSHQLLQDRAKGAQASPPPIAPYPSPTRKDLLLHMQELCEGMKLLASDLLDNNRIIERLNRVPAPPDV
Compound,assay,setting,measurement,result
O=C(N[C@H]1CCCCC/C=C\C2C[C@@]2(C(=O)O)NC(=O)[C@@H]2C[C@@H](Oc3ccncc3)CN2C1=O)OC1CCCC1 (stereo partly shown),"binding, competition with immobilised ligand",1 µM,remaining binding,100%
CCN(CC)CCNC(=O)c1c(C)[nH]c(/C=C2\C(=O)Nc3ccc(F)cc32)c1C,cell-free assay,0.5 µM,remaining signal,45.6%
CCC(=O)N[C@H]1CC[C@@H](C(=O)N(C)c2ccc(-c3nc4ccccc4o3)cc2)C1,"cell-free assay, competition with immobilised ligand",1 µM,remaining binding,52%
Cc1nn(CC(F)(F)F)cc1Nc1ncc(Br)c(NCc2ccc(S(N)(=O)=O)cc2)n1,"enzyme activity, inhibitor, radiometric",1 µM,remaining activity,23%
CCOc1cc(-c2nncn2C)ccc1Nc1ncc2cc(C)nc(NCC(C)(C)C)c2n1,"enzyme activity, inhibitor, FRET",1 µM,inhibition,< 15%
c1cc(CN2CCOCC2)cc(Nc2nccc(NCCc3cnc[nH]3)n2)c1,"enzyme activity, inhibitor, radiometric",1 µM,remaining activity,80%
Nc1nc(Nc2ccc(S(N)(=O)=O)cc2)nn1C(=O)c1c(F)cccc1F,cell-free assay,0.5 µM,remaining signal,95.9%
Cc1nn(CC(F)(F)F)cc1Nc1ncc(C2CC2)c(NCc2ccc(S(N)(=O)=O)cc2)n1,"enzyme activity, inhibitor, radiometric",1 µM,remaining activity,43%
Cc1ccc(NC(=O)c2ccc(C)c(C(F)(F)F)c2)cc1C#Cc1nn(C2CCC(O)CC2)c2ncnc(N)c12 (stereo not shown),cell-free assay,10 µM,remaining signal,94%
O=C(Nc1cccc(Nc2ncc(Br)c(NCCc3cnc[nH]3)n2)c1)N1CCCC1,"enzyme activity, inhibitor, radiometric",1 µM,remaining activity,44%
C[C@H](c1cccc(C#N)c1)n1cc(Cl)cc(C(N)=O)c1=N,"cell-free assay, competition with immobilised ligand",1 µM,remaining binding,82%
CN1CCN(c2ccc3nc(-c4c(N)c5c(F)cccc5[nH]c4=O)[nH]c3c2)CC1,"enzyme activity, inhibitor",0.5 µM,activity vs control,42.9%
O=C(NCCCNc1ccnc(Nc2cccc(NC(=O)N3CCCC3)c2)n1)C1CCC1,"enzyme activity, inhibitor, radiometric",1 µM,remaining activity,33%
COc1cc(/C=C/C(=O)CC(=O)/C=C/c2ccc(O)c(OC)c2)ccc1O,"enzyme activity, inhibitor",1 µM,activity vs control,72%
COc1cc2ncnc(Nc3ccc(Oc4ccccc4)c(C)c3C)c2cc1OC,"enzyme activity, inhibitor",1 µM,inhibition,1%
NS(=O)(=O)c1ccc(CNc2ccnc(Nc3cccc(NC(=O)N4CCCC4)c3)n2)cc1,"enzyme activity, inhibitor, radiometric",1 µM,remaining activity,79%
Cc1noc([C@H]2C[C@@H](c3ccc(C(F)(F)F)cc3)CN(C(=O)N3CCS(=O)(=O)C3)C2)n1,"cell-free assay, competition with immobilised ligand",1 µM,remaining binding,100%
COc1cc2c(N3CCN(C(=O)Nc4ccc(OC(C)C)cc4)CC3)ncnc2cc1OCCCN1CCCCC1,cell-free assay,0.5 µM,remaining signal,96.2%
CC(C)CC(=O)N1CCc2nc(-c3ccc(Br)cc3)nc(N(C)Cc3ccccc3)c2C1,"cell-free assay, competition with immobilised ligand",0.1 µM,remaining binding,100%
Cc1cc(NC(=O)c2cccc3cc(-c4cccc5[nH]nc(N)c45)ccc23)ccc1F,"enzyme activity, inhibitor",0.1 µM,activity vs control,111%
CCCS(=O)(=O)Nc1ccc(F)c(C(=O)c2c[nH]c3ncc(-c4ccc(Cl)cc4)cc23)c1F,"enzyme activity, inhibitor",1 µM,inhibition,< 10%
C[C@H](NC(=O)c1cnc2n1[C@](C)(Cc1ccc(C#N)cc1)C(=O)N2c1cc(Cl)c(F)c(Cl)c1)C(=O)NC1(c2ccccn2)CC1,"cell-free assay, competition with immobilised ligand",1 µM,remaining binding,89%
